Test results as given in paper PMC6641930 (ACS Omega, 2017).
“And” between values parts separate entries of the source, which are not always exact repeats. Identical values can stand only once. Like-named read-outs stand apart in the source and are kept apart here.

How the values were obtained:
TTR fibrils [1] = biological target: T1, TTR fibrils (Homo sapiens, UniProt P02766); experiment: Titration of TTR fibrils on a fixed probe concentration; format: binding
Procedure, shortened: (§1)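 Fibrils (0–20 μM, monomer basis) are titrated onto fixed probe: 1 μM, or 0.5 μM for Aβ1-42 fibrils. Buffers are pH 3.0 for TTR, insulin and lysozyme, and PBS pH 7.5 for Aβ1-42 (10 μM, 37 °C, 24 h quiescent). Samples equilibrate 30 min at room temperature. Excitation 330 nm, emission 350–700 nm. Kd comes from a one-site nonlinear fit with fixed Bmax correcting for unbound probe. SD is from two independent binding series.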

insulin fibrils [2] = biological target: T2, insulin fibrils (Bos taurus, UniProt P01317); experiment: Titration of insulin fibrils on a fixed probe concentration; format: binding, Bovine
Procedure, shortened: as §1

lysozyme fibrils [3] = biological target: T3, lysozyme fibrils (Gallus gallus, UniProt P00698); experiment: Titration of lysozyme fibrils on a fixed probe concentration; format: binding, chicken
Procedure, shortened: as §1

Aβ1-42 fibrils [4] = biological target: T4, Aβ1-42 fibrils (Homo sapiens, UniProt P05067); experiment: Titration of Aβ1-42 fibrils on a fixed probe concentration; format: binding
Procedure, shortened: as §1

TTR fibrils [5] = biological target: T1, TTR fibrils; experiment: Fluorescence emission of probe bound to TTR fibrils; format: binding; conditions: 5 μM fibrils + 1 μM probe; pH 3.0; excitation 330 nm
Procedure, shortened: (§2)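 Fibrils made from pH 3.0 (TTR: purified WT TTR in 50 mM NaAc/100 mM NaCl; bovine insulin or hen lysozyme: 200 μM in 25 mM HCl pH 1.6 at 65 °C, then dialysed into NaAc/NaCl pH 3.0). 1.0 μM probe from DMSO stock mixed with 5 μM fibrils (monomer basis) in HOAc/NaAc pH 3.0. Excitation 330 nm, emission 350–600 nm. Fold increase taken relative to free probe in buffer.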

insulin fibrils [6] = biological target: T2, insulin fibrils; experiment: Fluorescence emission of probe bound to insulin fibrils; format: binding, Bovine; conditions: pH 3.0; for Int: fold increase in fluorescence intensity upon binding to insulin fibrils: 5 μM fibrils (monomer basis) + 1 μM probe, versus free probe; for λem2: emission maxima of probe bound to insulin fibrils: 5 μM fibrils + 1 μM probe, excitation 330 nm
Procedure, shortened: as §2

lysozyme fibrils [7] = biological target: T3, lysozyme fibrils; experiment: Fluorescence emission of probe bound to lysozyme fibrils; format: binding, chicken; conditions: pH 3.0; for Int: fold increase in fluorescence intensity upon binding to lysozyme fibrils: 5 μM fibrils (monomer basis) + 1 μM probe, versus free probe; for λem2: emission maxima of probe bound to lysozyme fibrils: 5 μM fibrils + 1 μM probe, excitation 330 nm
Procedure, shortened: as §2

Aβ1-42 fibrils [8] = biological target: T4, Aβ1-42 fibrils; experiment: Fluorescence emission of probe bound to Aβ1-42 fibrils; format: binding; conditions: PBS buffer pH 7.5; for Int: fold increase in fluorescence intensity upon binding to Aβ1-42 fibrils: 5 μM fibrils (monomer basis) + 1 μM probe, versus free probe
Procedure, shortened: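 Recombinant Aβ1-42 (extra N-terminal Met), solubilised in 6 M GuHCl and gel-filtered into PBS pH 7.5. […] Probe (1.0 μM, from DMSO stock) mixed with 5 μM fibrils or freshly dissolved monomer (monomer basis) in PBS pH 7.5. Emission spectra at 330 nm excitation, identical settings.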

native TTR [9] = biological target: T5, native TTR (Homo sapiens, UniProt P02766); experiment: Fluorescence emission of probe with native TTR; format: binding; conditions: 5 μM native TTR + 1 μM probe; for emission peaks of probe bound to native TTR: excitation 330 nm; for fluorescence intensity increase upon binding to native TTR: versus probe in buffer
Procedure, shortened: (§3)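 Probe (1.0 μM final, from DMSO stock) is read free in buffer or with 5 μM native protein (monomer basis). Buffers are HOAc/NaAc pH 3.0 or PBS pH 7.5. Aβ1-42 is recombinant with an extra N-terminal Met, freshly gel-filtered monomer in PBS pH 7.5. Spectra are recorded at 330 nm excitation, 350–600 nm emission, with identical instrument settings.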

native Aβ1-42 = native Aβ1-42 (Homo sapiens, UniProt P05067); experiment: Fluorescence emission of probe with freshly dissolved native Aβ1-42; format: binding; conditions: 5 μM native Aβ1-42 + 1 μM probe; PBS buffer
Procedure, shortened: as §3

[10] = UV-vis absorption and fluorescence spectra in methanol; format: physicochemical; conditions: for λmax (em): excitation 330 nm, [probe] = 20 μM; for ε: four concentrations
Procedure, shortened: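 Absorption is read in methanol in a 1 cm quartz cuvette at room temperature, at 20 μM and at four concentrations (50–5 μM, or 10–2 μM for one probe) for ε. Fluorescence of 20 μM probe in methanol uses 330 nm excitation, 350–600 nm emission and 1 nm resolution.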

Fluorescence lifetime = format: physicochemical; conditions: A: degassed methanol, [probe] = 5 μM
Procedure, shortened: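 TCSPC decays of 5 μM probe in argon-degassed methanol, excited at 337 nm and monitored at each emission maximum at room temperature. Instrument response is determined with a fibril solution. Decays are fitted to a sum of exponentials, with fit quality judged by χ2, residual distribution and residual autocorrelation. Average lifetime is calculated from amplitudes and lifetimes. Lifetime uncertainty is within 10%.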

Aβ1-42 fibrils [11] = biological target: T4, Aβ1-42 fibrils; experiment: Fluorescence lifetime; conditions: for τavg (average fluorescence lifetime): B: bound to Aβ1-42 fibrils in PBS buffer pH 7.5, [probe] = 5 μM; for τavg (average fluorescence lifetime) / λem1 (emission wavelength of decay) / τ1: [fibrils] = 20 μM; for λem1 (emission wavelength of decay) / τ1: [probe] = 5 μM
Procedure, shortened: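 Time-correlated single photon counting on 5 μM probe with 20 μM Aβ1-42 fibrils (monomer basis) in PBS pH 7.5 at 25 °C, not degassed. Excitation 337 nm; decay recorded at the bound-probe emission maximum. Instrument response is measured with fibril solution. Multi-exponential fits are judged by χ2 and residuals. Uncertainty is within 10%.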

native TTR [12] = biological target: T5, native TTR; experiment: Saturation binding of native TTR to probe
[13] = Emission maximum of free probe in buffer; format: physicochemical; conditions: HOAc/NaOAc buffer pH 3.0 or PBS buffer pH 7.5
Procedure, shortened: as §3

insulin fibrils [14] = biological target: T2, insulin fibrils; conditions: read-out: Kd of ThT binding to insulin fibrils; one binding site; cited from earlier work
lysozyme fibrils [15] = biological target: T3, lysozyme fibrils; conditions: two binding sites, cited from earlier work
[16] = cited from earlier work
[17] = B: bound to Aβ1-42 fibrils in PBS buffer

T4 sequence (P05067 672-713): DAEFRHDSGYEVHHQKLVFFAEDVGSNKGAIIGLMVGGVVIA
T3 sequence (P00698 19-147): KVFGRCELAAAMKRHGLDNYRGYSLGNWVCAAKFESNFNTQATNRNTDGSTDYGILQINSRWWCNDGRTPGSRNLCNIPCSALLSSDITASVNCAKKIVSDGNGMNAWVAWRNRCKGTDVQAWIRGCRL
T2 sequence (P01317 25-54 limits assumed): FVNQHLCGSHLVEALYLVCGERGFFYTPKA
T2 sequence (P01317 85-105 limits assumed): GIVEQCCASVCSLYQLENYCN
Chain of native Aβ1-42 (P05067 672-713): as the sequence (P05067 672-713) above

Structure (SMILES)	Kd (TTR fibrils [1]) [nM]	Kd (insulin fibrils [2]) [nM]	Kd (lysozyme fibrils [3]) [nM]	Kd (Aβ1-42 fibrils [4]) [nM]	λem2: emission maxima of probe bound to TTR fibrils (TTR fibrils [5])	Int: fold increase in fluorescence intensity upon binding to insulin fibrils (insulin fibrils [6]) [fold]	λem2: emission maxima of probe bound to insulin fibrils (insulin fibrils [6])	Int: fold increase in fluorescence intensity upon binding to lysozyme fibrils (lysozyme fibrils [7]) [fold]	λem2: emission maxima of probe bound to lysozyme fibrils (lysozyme fibrils [7]) [nm]	Int: fold increase in fluorescence intensity upon binding to Aβ1-42 fibrils (Aβ1-42 fibrils [8]) [fold]	emission peaks of probe bound to native TTR (native TTR [9])	fluorescence intensity increase upon binding to native TTR (native TTR [9])	fluorescence / binding with freshly prepared native Aβ1-42 (native Aβ1-42)	Stokes shift [10] [nm]	λmax (abs) [10] [nm]	λmax (em) [10] [nm]	ε [10]	α1 (normalized pre-exponential factor) (Fluorescence lifetime)	λem1 (emission wavelength of decay) (Fluorescence lifetime) [nm]	τavg (average fluorescence lifetime) (Fluorescence lifetime) [ns]	further results
Oc1ccc(/C=C/c2ccc3cc4ccccc4cc3c2)cc1O [Compound 4, (E)-4-(2-(anthracen-2-yl)vinyl)benzene-1,2-diol]	7400 ± 500	3700 ± 600	2800 ± 400	1600 ± 100	451 nm and 475 nm	91.4	451 nm and 471 nm	37.5	451	10.3	449 nm and 476 nm	about 6.1 fold	Neither 2, 4, or 5 fluoresced appreciably	148	335	483	27 070 L·M^–1 cm^–1	1	475	4.23	τ1 (Fluorescence lifetime; excitation 337 nm): 4.23 ns; α1 (normalized pre-exponential factor) (Aβ1-42 fibrils [11]; [17]): 0.38; α2 (normalized pre-exponential factor) (Aβ1-42 fibrils [11]; [17]): 0.62; τ2 (Aβ1-42 fibrils [11]; [17]): 6.06 ns; τavg (average fluorescence lifetime) (Aβ1-42 fibrils [11]): 5.7 ns and 5.73 ns; λem1 (emission wavelength of decay) (Aβ1-42 fibrils [11]; [17]): 460 nm; τ1 (Aβ1-42 fibrils [11]; [17]): 0.64 ns
Oc1ccc(/C=C/c2cc3ccc4cccc5ccc(c2)c3c45)cc1O [Compound 5, (E)-4-(2-(pyren-2-yl)vinyl)benzene-1,2-diol]	6000 ± 300	2300 ± 400	1600 ± 300	1300 ± 100	420 nm and 445 nm and 475 nm	23.2	420 nm and 445 nm and 475 nm	8.9	420	11.1	420 nm and 445 nm and 475 nm	15.8 fold	Neither 2, 4, or 5 fluoresced appreciably	78	337	415	47 668 L·M^–1 cm^–1	0.77	425	19.11	Kd (native TTR [12]): 200 ± 10 nM; λem2: emission maxima of probe bound to Aβ1-42 fibrils (Aβ1-42 fibrils [8]; 5 μM fibrils + 1 μM probe, excitation 330 nm): ~421 nm; α2 (normalized pre-exponential factor) (Fluorescence lifetime): 0.23; τ2 (Fluorescence lifetime): 29.30 ns; α1 (normalized pre-exponential factor) (Aβ1-42 fibrils [11]; [17]): 0.11; α2 (normalized pre-exponential factor) (Aβ1-42 fibrils [11]; [17]): 0.42; α3 (normalized pre-exponential factor) (Aβ1-42 fibrils [11]; [17]): 0.47; τ2 (Aβ1-42 fibrils [11]; [17]): 8.89 ns; τ3 (Aβ1-42 fibrils [11]; [17]): 34.70 ns; τavg (average fluorescence lifetime) (Aβ1-42 fibrils [11]): 29.8 ns and 29.76 ns; λem1 (emission wavelength of decay) (Aβ1-42 fibrils [11]; [17]): 430 nm; τ1 (Aβ1-42 fibrils [11]; [17]): 0.83 ns; λem1: emission maxima of probes in buffer [13]: 420 nm
Cc1ccc2c(c1)sc(-c1ccc(N(C)C)cc1)[n+]2C [ThT, thioflavin T]																					Kd (insulin fibrils [14]): 10400 nM; Kd (lysozyme fibrils [15]; read-out: Kd1 of ThT binding to lysozyme fibrils): 130 nM; Kd (lysozyme fibrils [15]; read-out: Kd2 of ThT binding to lysozyme fibrils): 17900 nM; average fluorescence lifetime t1/2 [16]: < 1 ns
